Data on four compounds can be found in PMC3985699 (Journal of the American Chemical Society, 2014).

Data set [1] relates to S. epidermis ATCC 35547. As to the kind of experiment: MIC by microdilution. Format: cell-based. An outline of the steps:
(§1)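 CLSI broth microdilution in cation-adjusted Mueller Hinton II broth, final inoculum 5 × 10⁵ CFU/mL. Plates incubated at 35 °C and read after 16–20 or 20–24 h depending on species. MIC taken as the lowest concentration with no visible growth. All determinations in triplicate.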
For orientation: In broth dilution the organism is exposed to a series of concentrations in liquid medium.

The test system of data set [2] is S. aureus ATCC 27660. The data set is described as follows: MIC by microdilution. It is filed as cell-based. Conditions: Staphylococcus aureus, ATCC27660. In short, it runs like this: (§2)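 S. aureus was tested by CLSI broth microdilution in cation-adjusted Mueller Hinton II broth, final inoculum 5 × 10⁵ CFU/mL, 35 °C, read after 16–20 or 20–24 h; oxacillin was tested with 2% NaCl. MIC was the lowest concentration without visible growth, in triplicate. For ATCC 29213, inocula of 5 × 10⁶ and 5 × 10⁷ CFU/mL were also tested.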

For data set [3], the system named is S. hemolyticus ATCC 29970. The data set is described as follows: MIC by microdilution. It is filed as cell-based. Conditions: Streptococcus pyogenes, ATCC29970.
Data set [4] relates to S. aureus VRS2. As to the kind of experiment: MIC by microdilution. It is filed as cell-based. Conditions: Staphylococcus aureus, MRSA. In short, it runs like this:
as §2

Data set [5] concerns S. aureus NRS119. As to the kind of experiment: MIC by microdilution. Conditions: Staphylococcus aureus. It is filed as cell-based. In short, it runs like this:
as §2

The test system of data set [6] is S. aureus NRS100 (COL). As to the kind of experiment: MIC by microdilution. It is filed as cell-based. Conditions: Staphylococcus aureus. An outline of the steps: as §2
The subject of data set [7] is E. faecium 106 (Van R). The data set is described as follows: MIC by microdilution. Format: cell-based. Conditions: Enterococcus faecium. In short, it runs like this: as §1
For data set [8], the system named is S. pyogenes ATCC 49399. As to the kind of experiment: MIC by microdilution. Format: cell-based. Conditions: Streptococcus pyogenes, ATCC49399. An outline of the steps:
(§3)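 Streptococcal MICs came from CLSI broth microdilution in cation-adjusted Mueller Hinton II broth with 5% lysed horse blood. Final inoculum 5 × 10⁵ CFU/mL, incubation at 35 °C, read after 16–20 or 20–24 h depending on species. MIC was the lowest concentration without visible growth, determined in triplicate.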

Data set [9] deals with S. oralis ATCC 9811. As to the kind of experiment: MIC by microdilution. It is filed as cell-based. Conditions: Streptococcus oralis, ATCC9811. In short, it runs like this: as §3
For data set [10], the system named is S. aureus ATCC 29213. As to the kind of experiment: MIC by microdilution. It is filed as cell-based. Conditions: Staphylococcus aureus, ATCC29213. An outline of the steps: as §2
For data set [11], the system named is E. faecium 119–39A (Van S). The data set is described as follows: MIC by microdilution. Format: cell-based. Conditions: Enterococcus faecium. In short, it runs like this: as §1
The subject of data set [12] is E. faecalis ATCC 29212. As to the kind of experiment: MIC by microdilution. Conditions: Enterococcus faecalis, ATCC29212. It is filed as cell-based. An outline of the steps: as §1
Data set [13] relates to S. aureus VRS1. As to the kind of experiment: MIC by microdilution. Conditions: Staphylococcus aureus, MRSA. Format: cell-based. In short, it runs like this:
as §2

For data set [14], the system named is S. aureus NRS120. The data set is described as follows: MIC by microdilution. It is filed as cell-based. Conditions: Staphylococcus aureus. An outline of the steps:
as §2

Data set [15] has as its system E. faecium NCTC 7171. As to the kind of experiment: MIC by microdilution. It is filed as cell-based. Conditions: Enterococcus faecium, NCTC7171. In short, it runs like this: as §1
Data set [16] has as its system E. faecalis 99 (Van R). The data set is described as follows: MIC by microdilution. Format: cell-based. Conditions: Enterococcus faecalis. An outline of the steps: as §1
The test system of data set [17] is E. faecalis 201 (Van S). As to the kind of experiment: MIC by microdilution. It is filed as cell-based. Conditions: Enterococcus faecalis. An outline of the steps: as §1
Data set [18] can be described thus: Hemolysis assay. Conditions: horse, washed red blood cells from horse whole blood. It is filed as cell-based, horse.
A short description of data set [19]: Pharmacokinetics in mice. It is filed as in vivo. Conditions: for volume of distribution (in words): single 50 mg/kg iv. An outline of the steps:
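Female ICR mice received a single 50 mg/kg dose, either iv in 10% DMSO/25% Tween-80/65% water or po by gavage (n = 3 per time point). Terminal blood was taken at 2 min–24 h after iv and 0.5–48 h after po, then centrifuged for plasma. Plasma was precipitated with acetonitrile containing internal standard and analysed by C18 UPLC-ESI(+)-MRM against calibration curves in blank mouse plasma.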

Data set [20] concerns the target purified recombinant PBP2a (Staphylococcus aureus, UniProt P07944). As to the kind of experiment: Continuous spectrophotometric PBP2a inhibition assay with nitrocefin. Format: biochemical, MRSA.
The subject of data set [21] is red blood cells. The data set is described as follows: Hemolysis assay. It is filed as cell-based, horse. Conditions: horse RBCs, 37 °C, 1 h; 3% values at 64 μg/mL (32-fold above the MIC).
Setting [22] is: ICR, mouse, plasma, iv, 50 mg/kg.
[23] abbreviates: female, ICR, mouse, plasma, po, 50 mg/kg.

Converted amounts (≈) assume the structure as drawn.

Chain of purified recombinant PBP2a (P07944 whole entry): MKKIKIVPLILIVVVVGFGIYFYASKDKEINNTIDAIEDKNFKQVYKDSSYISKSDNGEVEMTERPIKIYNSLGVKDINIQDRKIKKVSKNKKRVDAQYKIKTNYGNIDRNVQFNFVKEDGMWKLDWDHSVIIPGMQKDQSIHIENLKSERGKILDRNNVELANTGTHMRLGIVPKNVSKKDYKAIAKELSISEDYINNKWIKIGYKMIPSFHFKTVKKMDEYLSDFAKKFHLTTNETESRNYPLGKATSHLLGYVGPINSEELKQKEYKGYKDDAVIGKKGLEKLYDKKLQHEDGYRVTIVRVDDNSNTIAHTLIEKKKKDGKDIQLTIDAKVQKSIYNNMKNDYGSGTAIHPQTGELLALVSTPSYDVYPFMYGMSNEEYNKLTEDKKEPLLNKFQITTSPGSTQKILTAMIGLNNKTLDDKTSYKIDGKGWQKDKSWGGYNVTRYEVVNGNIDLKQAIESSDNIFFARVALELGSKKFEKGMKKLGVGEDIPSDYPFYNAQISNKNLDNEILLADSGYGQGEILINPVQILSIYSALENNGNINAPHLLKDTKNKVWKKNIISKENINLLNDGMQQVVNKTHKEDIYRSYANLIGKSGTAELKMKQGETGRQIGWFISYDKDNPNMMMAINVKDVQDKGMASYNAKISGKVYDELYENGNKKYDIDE

Consider `CC(=O)NC[C@H]1CN(c2ccc(N3CCOCC3)c(F)c2)C(=O)O1` [linezolid, reference compound], for which the minimum inhibitory concentration (MIC) (as a rule, the smallest concentration in the dilution series that meets the test's criterion for growth inhibition) was determined as 1 µg/mL (≈ 2.96 µM) in data set [1]; 2 µg/mL (≈ 5.93 µM) in [2]; 2 µg/mL (≈ 5.93 µM) in data set [3]; 2 µg/mL (≈ 5.93 µM) in [4]; 32 µg/mL (≈ 94.9 µM) in [5]; 2 µg/mL (≈ 5.93 µM) in data set [6]. In addition, the minimum inhibitory concentration (MIC) in [7] came to 1 µg/mL (≈ 2.96 µM); in data set [8], 1 µg/mL (≈ 2.96 µM); in data set [9], 1 µg/mL (≈ 2.96 µM); in data set [10], 4 µg/mL (≈ 11.9 µM); in [11] it was 2 µg/mL (≈ 5.93 µM); in data set [12] it was 2 µg/mL (≈ 5.93 µM). The minimum inhibitory concentration (MIC) in data set [13] was determined as 2 µg/mL (≈ 5.93 µM); in [14], 32 µg/mL (≈ 94.9 µM); in data set [15], 2 µg/mL (≈ 5.93 µM); in data set [16], 1 µg/mL (≈ 2.96 µM); in data set [17], 2 µg/mL (≈ 5.93 µM).

Turning to `CN[C@H](CC(C)C)C(=O)N[C@H]1C(=O)N[C@@H](CC(N)=O)C(=O)N[C@H]2C(=O)N[C@H]3C(=O)N[C@H](C(=O)N[C@H](C(=O)O)c4cc(O)cc(O)c4-c4cc3ccc4O)[C@H](O)c3ccc(c(Cl)c3)Oc3cc2cc(c3O[C@@H]2O[C@H](CO)[C@@H](O)[C@H](O)[C@H]2O[C@H]2C[C@](C)(N)[C@H](O)[C@H](C)O2)Oc2ccc(cc2Cl)[C@H]1O` [vancomycin, reference compound], the MIC in data set [1] was determined as 16 µg/mL (≈ 11 µM); in data set [2] it was 1 µg/mL (≈ 0.69 µM); in data set [3] it was 2 µg/mL (≈ 1.38 µM); in data set [4] it was 64 µg/mL (≈ 44.2 µM); in data set [5], 2 µg/mL (≈ 1.38 µM); in data set [6], 2 µg/mL (≈ 1.38 µM). The MIC in [7] was 256 µg/mL (≈ 177 µM); in data set [8], 0.6 µg/mL (≈ 0.414 µM); in data set [9], 0.5 µg/mL (≈ 0.345 µM); in [11], 0.5 µg/mL (≈ 0.345 µM); in data set [12] it was 2 µg/mL (≈ 1.38 µM); in [13] it was 512 µg/mL (≈ 353 µM). Also, the minimum inhibitory concentration (MIC) in data set [14] turned out to be 2 µg/mL (≈ 1.38 µM); in data set [15] it was 0.5 µg/mL (≈ 0.345 µM); in data set [16], 128 µg/mL (≈ 88.3 µM); in data set [17] it was 1 µg/mL (≈ 0.69 µM).

For `Oc1ccc(-c2nc(-c3ccc(Oc4ccccc4)cc3)no2)cc1` [Compound 2, 4-(3-(4-Phenoxyphenyl)-1,2,4-oxadiazol-5-yl)phenol], the hemolysis at 1 h, 64 μg/mL in [18] is 3%. The MIC in data set [1], in data set [2], in data set [3], in data set [4], in data set [5] and in data set [6] was 2 µg/mL (≈ 6.05 µM) each time. Besides, the minimum inhibitory concentration (MIC) in data set [7] is 2 µg/mL (≈ 6.05 µM); in data set [8], 32 µg/mL (≈ 96.9 µM); in data set [9], 32 µg/mL (≈ 96.9 µM); in data set [10], 2 µg/mL (≈ 6.05 µM); in data set [11] it was 1 µg/mL (≈ 3.03 µM); in [12], 2 µg/mL (≈ 6.05 µM). The MIC in [13] was determined as 2 µg/mL (≈ 6.05 µM); in [14] it was 2 µg/mL (≈ 6.05 µM); in data set [15], 1 µg/mL (≈ 3.03 µM); in data set [17] it was 2 µg/mL (≈ 6.05 µM). Further, the AUC(0-inf) (commonly total exposure, with the tail of the curve extrapolated) in data set [19] (setting [22]) is 23 µg·h/mL. In addition, in data set [19] (setting [22]), the Vd (in general, the apparent volume that relates the amount in the body to the concentration in plasma or blood) came out at 0.86 L/kg. Besides, the clearance (in general, the volume of plasma or blood freed of the substance per unit of time) in [19] (setting [22]) is 36.2 mL/min/kg. Moreover, the “volume of distribution (in words)” value in data set [19] (mice) is recorded as “large volume of distribution”. Moreover, the 50% inhibitory concentration (IC50) – broadly, the concentration at which inhibition is half-maximal – in data set [20] was 12.1 µM.

For `Nc1ccc(-c2nc(-c3ccc(Oc4ccc(C(F)(F)F)cc4)cc3)no2)cc1` [Compound 4, 4-(3-(4-(4-(Trifluoromethyl)phenoxy)phenyl)-1,2,4-oxadiazol-5-yl)aniline], the “hemolysis of red blood cells” value in data set [21] is reported as “not hemolytic at all”. The MIC was determined as 2 µg/mL (≈ 5.03 µM) in data set [1]; 2 µg/mL (≈ 5.03 µM) in data set [2]; 4 µg/mL (≈ 10.1 µM) in data set [3]; 2 µg/mL (≈ 5.03 µM) in data set [4]; 2 µg/mL (≈ 5.03 µM) in [5]; 2 µg/mL (≈ 5.03 µM) in data set [6]. Further, the minimum inhibitory concentration (MIC) in data set [7] was 2 µg/mL (≈ 5.03 µM); in [8], 32 µg/mL (≈ 80.5 µM); in data set [9] it was 32 µg/mL (≈ 80.5 µM); in [10], 2 µg/mL (≈ 5.03 µM); in data set [11] it was 1 µg/mL (≈ 2.52 µM); in [12], 2 µg/mL (≈ 5.03 µM). Further, the minimal inhibitory concentration (MIC) in data set [13] was 2 µg/mL (≈ 5.03 µM); in [14], 2 µg/mL (≈ 5.03 µM); in [15], 2 µg/mL (≈ 5.03 µM); in [16], 2 µg/mL (≈ 5.03 µM); in data set [17], over 32 µg/mL. The results for the AUC(0-inf) in [19] (setting [22]) and in data set [19] (setting [23]) were 153 µg·h/mL and 154 µg·h/mL, respectively. The Vd in data set [19] (setting [22]) is 0.72 L/kg. The clearance in data set [19] (setting [22]) came out at 5.4 mL/min/kg. The peak level in data set [19] (setting [23]) (Cmax) was 10000 ng/mL. The Tmax (commonly the time at which the peak concentration occurs) in [19] (setting [23]) was 2 h. Besides, the “higher systemic exposure relative to comparator compound” value in data set [19] (mice, 50 mg/kg iv, compound 3 vs compound 2, compound 4 vs compound 3) is 3.5 fold. Further, in data set [19] (mice), the “volume of distribution (in words)” value is listed as “large volume of distribution”.
